Reference: publication PMC9942236 (Science translational medicine, 2023)

Tests used:
HA-Ras cells = assay: Cell viability of transformed astrocytes expressing HRAS G12V; assay type: cell-based, human; settings: read-out: EC50 (cell viability), 1% serum, 96h
Method in brief: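 Human astrocytes immortalized with E6/E7/hTERT and transformed by HRAS G12V expression were treated with test compound in 1% serum for 96 h, then viability was measured. At least three independent biological replicates; experiments repeated at least three times; mean ± SD.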

M120 = assay: Short-term cell viability of recurrent GSC line M120; assay type: cell-based, human; settings: YTX-7739 at 10 μM, TMZ 50–100μM
[1] = system: 83 GSC orthotopic brain tumors; assay: Orthotopic 83 GSC mouse model: tumor growth and survival; assay type: in vivo; settings: 83-bearing mice; YTX-7739 30mg/kg, TMZ 10mg/kg, IP
[2] = system: MGG8 orthotopic brain tumors; assay: Orthotopic MGG8 GSC mouse model: tumor growth and survival; assay type: in vivo; settings: MGG8-bearing mice; YTX-7739 30 mg/kg, TMZ 5mg/kg, IP
Method in brief: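 Fluc-expressing MGG8 GSCs (1–5 × 10⁴) implanted into left forebrain of male/female athymic nude mice; treatment began once tumors bioluminescence-detected (D-luciferin 150 mg/kg IP). Groups (n=8): vehicle (0.5% methylcellulose + 0.2% Tween80 in saline), test compound 30 mg/kg, TMZ 5 mg/kg (in 5% dextrose), or combination, IP. Tumor growth by bioluminescence; Kaplan-Meier survival, two-sided log-rank test; study ended at six months.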

| Structure (SMILES) | EC50 (HA-Ras cells) [nM] | short-term cell viability (M120) | median survival [1] [days] | tumor growth [1] | survival [2] [days] | survival percentage at six months after tumor implantation [2] [%] |
| --- | --- | --- | --- | --- | --- | --- |
| Cc1nnc(-c2ccc(N3CCC(Oc4cc(F)ccc4Cl)CC3)nn2)o1 [CAY10566] | 18.6 |  |  |  |  |  |
| Cn1nnc2c(C(N)=O)ncn2c1=O [TMZ, Temozolomide] |  | ineffective | 32 | initially delayed tumor growth | 106.5 | 25 |
